Key:
Assay type in all cases: functional
[1] = test system: RPMI-8226; experiment: Growth inhibition of human RPMI8226 cells at 10 uM after 48 hrs by coulter counting; conditions: RPMI-8226, 48 h, read-out: GI
In short: (§1)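 Single-dose primary screen across the full NCI 60-cell-line panel. Stocks were made in DMSO and diluted in PBS to a final DMSO below 1%. Cultures at 6 × 10⁴ cells/ml were run in duplicate wells alongside PBS/DMSO vehicle controls at 37 °C in humidified 5% CO₂. Data were expressed as percent growth of treated cells.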

[2] = test system: HL-60(TB); experiment: Growth inhibition of human HL-60(TB) cells at 10 uM after 48 hrs by coulter counting; conditions: HL-60, 48 h, read-out: GI
In short: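 Test compound was dissolved in DMSO and diluted in phosphate-buffered saline to a final DMSO level below 1%. Dilutions were plated in duplicate with cell culture at 6 × 10⁴ cells/ml. Vehicle controls held PBS and DMSO at matching dilutions. Incubation was at 37 °C, humidified, under 5% CO₂. Data were reported as percent growth of treated cells.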

[3] = test system: EKVX; experiment: Growth inhibition of human EKVX cells at 10 uM after 48 hrs by coulter counting; conditions: read-out: GI; in short: as §1
[4] = test system: UO-31; experiment: Growth inhibition of human UO31 cells at 10 uM after 48 hrs by coulter counting; conditions: UO-31, 48 h, read-out: GI
In short: (§2)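 Single-dose screen in the NCI 60 human tumor cell line panel (nine subpanels). Compounds dissolved in DMSO and diluted in phosphate buffered saline, keeping final DMSO below 1%. Added in duplicate wells to cells at 6 × 10⁴ cells/ml. Controls held PBS and DMSO at matching dilutions. Incubated at 37 °C, humidified, 5% CO₂. Reported as percent growth of treated cells.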

[5] = test system: SF-295; experiment: Growth inhibition of human SF295 cells at 10 uM after 48 hrs by coulter counting; conditions: SF-295, 48 h, read-out: GI; in short: as §1
[6] = test system: MDA-MB-435; experiment: Growth inhibition of human MDA-MB-435 cells at 10 uM after 48 hrs by coulter counting; conditions: MDA-MB-435, 48 h, read-out: GI; in short: as §1
[7] = test system: HCT-116; experiment: Growth inhibition of human HCT116 cells at 10 uM after 48 hrs by coulter counting; conditions: HCT-116, 48 h, read-out: GI; in short: as §1
[8] = test system: SNB-75; experiment: Growth inhibition of human SNB75 cells at 10 uM after 48 hrs by coulter counting; conditions: SNB-75, 48 h, read-out: GI; in short: as §1
[9] = test system: MCF7; experiment: Growth inhibition of human MCF7 cells at 10 uM after 48 hrs by coulter counting; conditions: MCF7, 48 h, read-out: GI; in short: as §1
[10] = test system: LOX IMVI; experiment: Growth inhibition of human LOXIMVI cells at 10 uM after 48 hrs by coulter counting; conditions: read-out: GI; in short: as §1
[11] = test system: OVCAR-4; experiment: Growth inhibition of human OVCAR4 cells at 10 uM after 48 hrs by coulter counting; conditions: OVCAR-4, 48 h, read-out: GI; in short: as §1
[12] = test system: DU-145; experiment: Growth inhibition of human DU145 cells at 10 uM after 48 hrs by coulter counting; conditions: DU-145, 48 h, read-out: GI; in short: as §1
[13] = test system: CCRF-CEM; experiment: Growth inhibition of human CCRF-CEM cells at 10 uM after 48 hrs by coulter counting; conditions: read-out: GI; in short: as §1
[14] = test system: NCI-H23; experiment: Growth inhibition of human NCI-H23 cells at 10 uM after 48 hrs by coulter counting; conditions: NCI-H23, 48 h, read-out: GI; in short: as §1
[15] = test system: KM12; experiment: Growth inhibition of human KM12 cells at 10 uM after 48 hrs by coulter counting; conditions: KM12, 48 h, read-out: GI; in short: as §1
[16] = test system: K562; experiment: Growth inhibition of human K562 cells at 10 uM after 48 hrs by coulter counting; conditions: K562, 48 h, read-out: GI; in short: as §1
[17] = test system: U-251; experiment: Growth inhibition of human U251 cells at 10 uM after 48 hrs by coulter counting; conditions: U-251, 48 h, read-out: GI; in short: as §2
[18] = test system: CAKI-1; experiment: Growth inhibition of human Caki1 cells at 10 uM after 48 hrs by coulter counting; conditions: CAKI-1, 48 h, read-out: GI; in short: as §1
[19] = test system: NCI/ADR-RES; experiment: Growth inhibition of human NCI/ADR-RES cells at 10 uM after 48 hrs by coulter counting; conditions: read-out: GI; in short: as §1
[20] = Growth inhibition of human NCI-322M cells at 10 uM after 48 hrs by coulter counting; conditions: read-out: GI; in short: as §1
[21] = test system: HCC 2998; experiment: Growth inhibition of human HCC2998 cells at 10 uM after 48 hrs by coulter counting; conditions: HCC 2998, 48 h, read-out: GI; in short: as §1
[22] = test system: M14; experiment: Growth inhibition of human M14 cells at 10 uM after 48 hrs by coulter counting; conditions: M14, 48 h, read-out: GI; in short: as §1
[23] = test system: SNB-19; experiment: Growth inhibition of human SNB19 cells at 10 uM after 48 hrs by coulter counting; conditions: SNB-19, 48 h, read-out: GI; in short: as §1
[24] = test system: NCI-H522; experiment: Growth inhibition of human NCI-H522 cells at 10 uM after 48 hrs by coulter counting; conditions: NCI-H522, 48 h, read-out: GI; in short: as §1
[25] = test system: SK-MEL-5; experiment: Growth inhibition of human SK-MEL-5 cells at 10 uM after 48 hrs by coulter counting; conditions: SK-MEL-5, 48 h, read-out: GI; in short: as §1
[26] = test system: MOLT-4; experiment: Growth inhibition of human MOLT4 cells at 10 uM after 48 hrs by coulter counting; conditions: MOLT-4, 48 h, read-out: GI; in short: as §1
[27] = test system: HT-29; experiment: Growth inhibition of human HT-29 cells at 10 uM after 48 hrs by coulter counting; conditions: HT-29, 48 h, read-out: GI; in short: as §1
[28] = test system: BT-549; experiment: Growth inhibition of human BT549 cells at 10 uM after 48 hrs by coulter counting; conditions: BT-549, 48 h, read-out: GI; in short: as §1
[29] = test system: ACHN; experiment: Growth inhibition of human ACHN cells at 10 uM after 48 hrs by coulter counting; conditions: read-out: GI; in short: as §1
[30] = test system: SF-268; experiment: Growth inhibition of human SF268 cells at 10 uM after 48 hrs by coulter counting; conditions: SF-268, 48 h, read-out: GI; in short: as §1
[31] = test system: A498; experiment: Growth inhibition of human A498 cells at 10 uM after 48 hrs by coulter counting; conditions: A498, 48 h, read-out: GI; in short: as §1
[32] = test system: IGROV-1; experiment: Growth inhibition of human IGROV1 cells at 10 uM after 48 hrs by coulter counting; conditions: IGROV-1, 48 h, read-out: GI; in short: as §1
[33] = test system: UACC-62; experiment: Growth inhibition of human UACC62 cells at 10 uM after 48 hrs by coulter counting; conditions: UACC-62, 48 h, read-out: GI; in short: as §2
[34] = test system: SK-MEL-28; experiment: Growth inhibition of human SK-MEL-28 cells at 10 uM after 48 hrs by coulter counting; conditions: SK-MEL-28, 48 h, read-out: GI; in short: as §1
[35] = test system: NCI-H226; experiment: Growth inhibition of human NCI-H226 cells at 10 uM after 48 hrs by coulter counting; conditions: NCI-H226, 48 h, read-out: GI; in short: as §1
[36] = test system: T47D; experiment: Growth inhibition of human T47D cells at 10 uM after 48 hrs by coulter counting; conditions: read-out: GI; in short: as §2
[37] = test system: A549; experiment: Growth inhibition of human A549 cells at 10 uM after 48 hrs by coulter counting; conditions: A549, 48 h, read-out: GI; in short: as §1
[38] = test system: SK-MEL-2; experiment: Growth inhibition of human SK-MEL-2 cells at 10 uM after 48 hrs by coulter counting; conditions: SK-MEL-2, 48 h, read-out: GI; in short: as §1
[39] = test system: UACC-257; experiment: Growth inhibition of human UACC257 cells at 10 uM after 48 hrs by coulter counting; conditions: UACC-257, 48 h, read-out: GI; in short: as §2
[40] = test system: HOP-62; experiment: Growth inhibition of human HOP62 cells at 10 uM after 48 hrs by coulter counting; conditions: HOP-62, 48 h, read-out: GI; in short: as §1
[41] = test system: NCI-H460; experiment: Growth inhibition of human NCI-H460 cells at 10 uM after 48 hrs by coulter counting; conditions: NCI-H460, 48 h, read-out: GI; in short: as §1

## COc1cc(/C=C2\CCCC3=C2N=C2SC=C(C)N2C3c2cc(OC)c(OC)c(OC)c2)cc(OC)c1OC (stereo not given)
[1]
  inhibition of growth at 10 µM: > 10%
[2]
  inhibition of growth at 10 µM: > 10%
[3]
  inhibition of growth at 10 µM: > 10%
[4]
  inhibition of growth at 10 µM: 20%
[5]
  inhibition of growth at 10 µM: > 10%
[6]
  inhibition of growth at 10 µM: > 10%
[7]
  inhibition of growth at 10 µM: > 10%
[8]
  inhibition of growth at 10 µM: > 10%
[9]
  inhibition of growth at 10 µM: > 10%
[10]
  inhibition of growth at 10 µM: > 10%
[11]
  inhibition of growth at 10 µM: > 10%
[12]
  inhibition of growth at 10 µM: > 10%
[13]
  inhibition of growth at 10 µM: > 10%
[14]
  inhibition of growth at 10 µM: > 10%
[15]
  inhibition of growth at 10 µM: > 10%
[16]
  inhibition of growth at 10 µM: > 10%
[17]
  inhibition of growth at 10 µM: > 10%
[18]
  inhibition of growth at 10 µM: > 10%
[19]
  inhibition of growth at 10 µM: > 10%
[20]
  inhibition of growth at 10 µM: > 10%
[21]
  inhibition of growth at 10 µM: > 10%
[22]
  inhibition of growth at 10 µM: > 10%
[23]
  inhibition of growth at 10 µM: > 10%
[24]
  inhibition of growth at 10 µM: > 10%
[25]
  inhibition of growth at 10 µM: > 10%
[26]
  inhibition of growth at 10 µM: > 10%
[27]
  inhibition of growth at 10 µM: > 10%
[28]
  inhibition of growth at 10 µM: > 10%
[29]
  inhibition of growth at 10 µM: > 10%
[30]
  inhibition of growth at 10 µM: > 10%
[31]
  inhibition of growth at 10 µM: > 10%
[32]
  inhibition of growth at 10 µM: > 10%
[33]
  inhibition of growth at 10 µM: > 10%
[34]
  inhibition of growth at 10 µM: > 10%
[35]
  inhibition of growth at 10 µM: > 10%
[36]
  inhibition of growth at 10 µM: > 10%
[37]
  inhibition of growth at 10 µM: > 10%
[38]
  inhibition of growth at 10 µM: > 10%
[39]
  inhibition of growth at 10 µM: > 10%

## CC1=CSC2=NC3=C(CCC/C3=C\c3cccs3)C(c3cccs3)N12 (stereo not given)
[1]
  inhibition of growth at 10 µM: > 10%
[2]
  inhibition of growth at 10 µM: 11.4%
[40]
  inhibition of growth at 10 µM: 11.3%
[3]
  inhibition of growth at 10 µM: > 10%
[4]
  inhibition of growth at 10 µM: 24.5%
[5]
  inhibition of growth at 10 µM: > 10%
[6]
  inhibition of growth at 10 µM: > 10%
[7]
  inhibition of growth at 10 µM: > 10%
[8]
  inhibition of growth at 10 µM: 16.6%
[9]
  inhibition of growth at 10 µM: > 10%
[10]
  inhibition of growth at 10 µM: > 10%
[11]
  inhibition of growth at 10 µM: > 10%
[12]
  inhibition of growth at 10 µM: > 10%
[41]
  inhibition of growth at 10 µM: > 10%
[13]
  inhibition of growth at 10 µM: > 10%
[14]
  inhibition of growth at 10 µM: > 10%
[15]
  inhibition of growth at 10 µM: > 10%
[16]
  inhibition of growth at 10 µM: > 10%
[17]
  inhibition of growth at 10 µM: > 10%
[18]
  inhibition of growth at 10 µM: > 10%
[19]
  inhibition of growth at 10 µM: > 10%
[20]
  inhibition of growth at 10 µM: > 10%
[21]
  inhibition of growth at 10 µM: > 10%
[22]
  inhibition of growth at 10 µM: > 10%
[23]
  inhibition of growth at 10 µM: > 10%
[24]
  inhibition of growth at 10 µM: > 10%
[25]
  inhibition of growth at 10 µM: > 10%
[26]
  inhibition of growth at 10 µM: > 10%
[27]
  inhibition of growth at 10 µM: > 10%
[28]
  inhibition of growth at 10 µM: > 10%
[29]
  inhibition of growth at 10 µM: > 10%
[30]
  inhibition of growth at 10 µM: > 10%
[31]
  inhibition of growth at 10 µM: 14.3%
[32]
  inhibition of growth at 10 µM: > 10%
[33]
  inhibition of growth at 10 µM: > 10%
[34]
  inhibition of growth at 10 µM: > 10%
[35]
  inhibition of growth at 10 µM: > 10%
[36]
  inhibition of growth at 10 µM: > 10%
[37]
  inhibition of growth at 10 µM: > 10%
[38]
  inhibition of growth at 10 µM: > 10%
[39]
  inhibition of growth at 10 µM: > 10%
